The values below come from ChEMBL document CHEMBL4382218, “Design, synthesis and antifungal evaluation of borrelidin derivatives” (Bioorg Med Chem, 2018).

The test system of data set [1] is Aspergillus fumigatus. Nature of the data set: Antifungal activity against Aspergillus fumigatus CCTCC AF 93048 after 48 hrs by micro broth dilution method. It is filed as functional. Conditions: CCTCC AF 93048, 48 h. Summed up: (§1)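 Broth microdilution in RPMI-1640 (NaHCO3, MOPS, pH 7.0). Compounds are dissolved in DMSO and serially diluted 2-fold to eight concentrations, with stocks of […]. Fungal inocula are 2 × 10³ cfu/mL. Plates are incubated 48 h at 28 °C. The MIC is the lowest concentration with no turbidity, and the highest concentration tested is 100 μg/mL.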

Data set [2] has as its system Candida albicans. Nature of the data set: Antifungal activity against Candida albicans ATCC MYA-2876 at 100 ug/ml after 48 hrs by micro broth dilution method. It is filed as functional, organism-based. The gist of the method:
as §1

For data set [3], the system named is Candida parapsilosis. Nature of the data set: Antifungal activity against Candida parapsilosis ATCC 22019 at 100 ug/ml after 48 hrs by micro broth dilution method. In kind it is functional, organism-based. The gist of the method: as §1
The subject of data set [4] is HEK-293T. Nature of the data set: Cytotoxicity against HEK293T cells assessed as growth inhibition after 48 hrs by MTT assay. It is filed as cell-based. To be noted: Homo sapiens. Summed up: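 293T cells are grown in DMEM with 10% FBS, L-glutamine and penicillin/streptomycin at 37 °C in 5% CO₂. Cells are seeded at 7 × 10³ per well and exposed to six concentrations (0.33-100.0 μM) for 48 h. MTT is then added for 4 h, formazan is dissolved in DMSO and read at 570 nm. IC50 comes from non-linear regression, n = 3 independent experiments.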

Data set [5] can be described thus: Selectivity index, ratio of IC50 for HEK293T cells to MIC for Candida albicans ATCC MYA-2876. Conditions: human, read-out: Selectivity Index. It is filed as toxicity.
The nature of data set [6]: Selectivity index, ratio of IC50 for HEK293T cells to MIC for Candida parapsilosis ATCC 22019. In kind it is toxicity. To be noted: human, read-out: Selectivity Index.
A short description of data set [7]: Selectivity index, ratio of IC50 for HEK293T cells to MIC for Aspergillus fumigatus CCTCC AF 93048. In kind it is toxicity. Conditions: human, read-out: Selectivity Index.
Data set [8] relates to Candida albicans. The data set can be described thus: Antifungal activity against Candida albicans ATCC MYA-2876 after 48 hrs by micro broth dilution method. To be noted: ATCC MYA-2876, 48 h. In kind it is functional. The gist of the method:
as §1

The test system of data set [9] is Candida parapsilosis. Nature of the data set: Antifungal activity against Candida parapsilosis ATCC 22019 after 48 hrs by micro broth dilution method. Conditions: Lodderomyces parapsilosis, ATCC 22019, 48 h. In kind it is functional. The gist of the method: as §1
The test system of data set [10] is Aspergillus fumigatus. Nature of the data set: Antifungal activity against Aspergillus fumigatus CCTCC AF 93048 at 100 ug/ml after 48 hrs by micro broth dilution method. It is filed as functional, organism-based. Summed up: as §1

In brackets after ≈: the same amount, converted by molar mass. Activity calls are given as the source filed them. The calls are words filed in the database; no cut-off is given here.

With `C=CCN1CCN(CCOC(=O)[C@@H]2CCC[C@H]2[C@@H]2C/C=C/C=C(/C#N)[C@H](O)[C@@H](C)C[C@H](C)C[C@H](C)C[C@H](C)[C@@H](O)CC(=O)O2)CC1`, it took 12.5 µg/mL (≈ 19.5 µM) to inhibit growth in [1] (MIC). The result in data set [2] and in data set [3] was inactive. Also, the IC50 in data set [4] was 22 µg/mL (≈ 34.3 µM). Further, the selectivity ratio in data set [5] was under 0.22; in data set [6], under 0.22; in data set [7], 1.76.
On to `C[C@@H]1C[C@H](C)C[C@H](C)[C@@H](O)CC(=O)O[C@H]([C@@H]2CCC[C@H]2C(=O)OCCN2CCCCC2)C/C=C/C=C(/C#N)[C@H](O)[C@@H](C)C1`, for which the minimum inhibitory concentration (MIC) amounted to 100 µg/mL (≈ 166 µM) in data set [8], 100 µg/mL (≈ 166 µM) in data set [9] and 50 µg/mL (≈ 83.2 µM) in [1]. The concentration for half-maximal inhibition (IC50) in [4] is 27.6 µg/mL (≈ 46 µM). For the same molecule, the selectivity ratio was 0.28 in [5], 0.28 in data set [6] and 0.55 in [7].
Turning to `C[C@@H]1C[C@H](C)C[C@H](C)[C@@H](O)CC(=O)O[C@H]([C@@H]2CCC[C@H]2C(=O)OCCN2CCOCC2)C/C=C/C=C(/C#N)[C@H](O)[C@@H](C)C1`, the minimum inhibitory concentration (MIC) in [8] and in data set [9] was 100 µg/mL (≈ 166 µM) throughout. In [10], the result was inactive. Also, the IC50 in data set [4] is 28 µg/mL (≈ 46.5 µM). Also, the values for the selectivity ratio in [5], in data set [6] and in [7] were 0.28, 0.28 and under 0.28, respectively.
For the molecule `C[C@@H]1[C@H](O)[C@@H](C)/C=C/C=C/C=C/C=C/C=C/C=C/C=C/[C@H](O[C@@H]2O[C@H](C)[C@@H](O)[C@H](N)[C@@H]2O)C[C@@H]2O[C@](O)(C[C@@H](O)C[C@@H](O)[C@H](O)CC[C@@H](O)C[C@@H](O)CC(=O)O[C@H]1C)C[C@H](O)[C@H]2C(=O)O` [AMPHOTERICIN B], the minimal inhibitory concentration (MIC) in data set [8] turned out to be 2 µg/mL (≈ 2.16 µM); in data set [9], 1 µg/mL (≈ 1.08 µM); in [1], 2 µg/mL (≈ 2.16 µM).
For the molecule `C[C@@H]1C[C@H](C)C[C@H](C)[C@@H](O)CC(=O)O[C@H]([C@@H]2CCC[C@H]2C(=O)OCCn2ccnc2)C/C=C/C=C(/C#N)[C@H](O)[C@@H](C)C1`, the MIC in data set [1] was 25 µg/mL (≈ 42.8 µM). Further, the half-inhibitory concentration (IC50) in data set [4] worked out at 18.1 µg/mL (≈ 31 µM). The selectivity ratio in data set [5] was under 0.18; in data set [6], under 0.18; in [7] it was 0.72.
As for `C[C@@H]1C[C@H](C)C[C@H](C)[C@@H](O)CC(=O)O[C@H]([C@@H]2CCC[C@H]2C(=O)O)C/C=C/C=C(/C#N)[C@H](O)[C@@H](C)C1` [BORRELIDIN], inhibition of growth in [9] (MIC) required 50 µg/mL (≈ 102 µM). Further, the outcome in data set [2] and in data set [10] was inactive. Further, the half-maximal inhibitory concentration (IC50) in data set [4] came out at 14 µg/mL (≈ 28.5 µM). The results for the selectivity ratio in data set [5], in data set [6] and in data set [7] were under 0.14, 0.28 and under 0.14, respectively.
`C[C@@H]1C[C@H](C)C[C@H](C)[C@@H](O)CC(=O)O[C@H]([C@@H]2CCC[C@H]2C(=O)O)C/C=C/C=C(/C(N)=O)[C@H](O)[C@@H](C)C1`: the MIC in [8], in [9] and in data set [1] was over 100 µg/mL throughout. Besides, the result in data set [2], in [3] and in data set [10] was inactive.
`C[C@@H]1C[C@H](C)C[C@H](C)[C@@H](O)CC(=O)O[C@H]([C@@H]2CCC[C@H]2C(=O)OCCN(C)C)C/C=C/C=C(/C#N)[C@H](O)[C@@H](C)C1`: the MIC in data set [8] and in data set [9] was 100 µg/mL (≈ 178 µM) throughout. In addition, the outcome in data set [10] was inactive. For the same molecule, the IC50 in [4] is 39.2 µg/mL (≈ 70 µM). For the same molecule, the selectivity ratio in data set [5] was 0.39; in data set [6], 0.39; in [7] it was under 0.39.
As for `C[C@@H]1C[C@H](C)C[C@H](C)[C@@H](O)CC(=O)O[C@H]([C@@H]2CCC[C@H]2C(=O)OCCN2CCCC2)C/C=C/C=C(/C#N)[C@H](O)[C@@H](C)C1`, the MIC in [8] came out at 50 µg/mL (≈ 85.2 µM); in [9] it was 12.5 µg/mL (≈ 21.3 µM); in data set [1], 50 µg/mL (≈ 85.2 µM). Also, the half-inhibitory concentration (IC50) in data set [4] amounted to 35.2 µg/mL (≈ 60 µM). The selectivity ratio in [5] came to 0.71; in data set [6] it was 2.81; in data set [7], 0.71.
For the molecule `C[C@@H]1C[C@H](C)C[C@H](C)[C@@H](O)CC(=O)O[C@H]([C@@H]2CCC[C@H]2C(=O)OCCN2CCN(CC3CCCCC3)CC2)C/C=C/C=C(/C#N)[C@H](O)[C@@H](C)C1`, the minimal inhibitory concentration (MIC) in [1] was 25 µg/mL (≈ 35.8 µM). The outcome in [2] and in [3] was inactive. The IC50 in data set [4] amounted to 23 µg/mL (≈ 33 µM). The results for the selectivity ratio in data set [5], in data set [6] and in [7] were under 0.23, under 0.23 and 0.92, respectively.
Regarding `C[C@@H]1C[C@H](C)C[C@H](C)[C@@H](O)CC(=O)O[C@H]([C@@H]2CCC[C@H]2C(=O)OCCN2CCN(C)CC2)C/C=C/C=C(/C#N)[C@H](O)[C@@H](C)C1`, the MIC in data set [8] was determined as 100 µg/mL (≈ 162 µM); in [9], 25 µg/mL (≈ 40.6 µM); in data set [1] it was 50 µg/mL (≈ 81.2 µM). The half-inhibitory concentration (IC50) in [4] was 58.5 µg/mL (≈ 94.9 µM). For the same molecule, the selectivity ratio in data set [5] turned out to be 0.58; in data set [6], 2.34; in data set [7] it was 1.17.
For `C[C@@H]1C[C@H](C)C[C@H](C)[C@@H](O)CC(=O)O[C@H]([C@@H]2CCC[C@H]2C(=O)OCCN2CCN(CCC3OCCO3)CC2)C/C=C/C=C(/C#N)[C@H](O)[C@@H](C)C1`, in data set [1], the minimal inhibitory concentration (MIC) turned out to be 12.5 µg/mL (≈ 17.8 µM). Moreover, the result in [2] and in data set [3] was inactive. Moreover, the IC50 in [4] was over 70.1 µg/mL. Besides, the values for the selectivity ratio in [5], in data set [6] and in data set [7] were under 0.7, under 0.7 and over 5.61, respectively.
`C[C@@H]1C[C@H](C)C[C@H](C)[C@@H](O)CC(=O)O[C@H]([C@@H]2CCC[C@H]2C(=O)OCCN2CCN(CC3CC3)CC2)C/C=C/C=C(/C#N)[C@H](O)[C@@H](C)C1` displayed an MIC in data set [1] of 50 µg/mL (≈ 76.2 µM). The outcome in data set [2] and in [3] was inactive. Besides, in data set [4], the IC50 came to 17 µg/mL (≈ 26 µM). Further, the values for the selectivity ratio in data set [5], in data set [6] and in data set [7] were under 0.17, under 0.17 and 0.34, respectively.
Consider `C[C@@H]1C[C@H](C)C[C@H](C)[C@@H](O)CC(=O)O[C@H]([C@@H]2CCC[C@H]2C(=O)NCCc2ccccn2)C/C=C/C=C(/C#N)[C@H](O)[C@@H](C)C1`, for which the result in data set [2], in data set [3] and in [10] was inactive.
